Experimental findings from PubChem BioAssay AID493081 (Broad Institute, 2011) are described below.

The structures appear in SMILES notation. Activity calls are given as the source filed them.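 Rule for the calls: active = fitted half-maximal dose of growth inhibition at or below ten times the top valid tested dose; inconclusive = flat fit with moderate inhibition, or poor fit quality; inactive = the rest.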

One may read the AC50 as the concentration at which the activity in the assay is half-maximal.

Test [1] concerns C. albicans CaCi-2 + fluconazole, Alamar Blue, 48 h. Description: growth inhibition of fluconazole-resistant C. albicans, confirmation, CaCi-2 isolate, dry powder retest, no file (AID 493081). A digest of the protocol: (§1)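 Schedule – 48 h at 37 °C, then 2 h dye step · Assay system – Candida albicans clinical isolate CaCi-2, fluconazole-resistant strain · Detection – Alamar Blue fluorescence, excitation 544 nm, emission 590 nm · Reagent – fluconazole at 8 µg/mL throughout the growth period · Read-out – fungal growth from fluorescence, lower signal meaning growth inhibition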

Assay in test [2]: as above
Particulars: C. albicans CaCi-2 (fluconazole-resistant clinical isolate) + fluconazole, Alamar Blue, 48 h; at 12 µM (top of the series). The method, boiled down:
as §1

As to `COC(=O)Cn1nc(-c2ccc(F)cc2)c2ccccc21`, in test [1], the AC50 is 8.18 µM.
`COC(=O)Cn1nc(-c2ccccc2)c2cccc(C(F)(F)F)c21`: in test [2], the activity change, negative = growth inhibition is 1.65% (inactive).
In the case of `O=C1OCCC1n1nc(-c2ccccc2)c2ccccc21` (stereo not given), the activity change, negative = growth inhibition in test [2] is -11.6% (inactive).
In the case of `COC(=O)Cn1nc(-c2ccccc2)c2ccccc21`, the AC50 in test [1] was 1.27 µM.
As for `CCCCn1nc(-c2ccccc2)c2ccccc21`, in test [2], the activity change, negative = growth inhibition was 19.1% (inactive).
Turning to `COC(=O)C(C)(C)n1nc(-c2ccccc2)c2ccccc21`, the activity change, negative = growth inhibition in test [2] is -6.64% (inactive).
As to `O=C(Cn1c2ccccc2c2nc3n(c(=O)c21)CCS3)N1CCOCC1`, in test [1], the AC50 is 1.61 µM.
Still for that read-out and setting: with `CCN(CC)C(=O)Cn1c2ccc(F)cc2c2nc3n(c(=O)c21)CCS3` the figure was 0.069 µM.
`CCC(=O)Cn1nc(-c2ccccc2)c2ccccc21`: the activity change, negative = growth inhibition in test [2] was -16.1% (inactive).
For the compound `O=C(Cn1nc(-c2ccccc2)c2ccccc21)OC1CCC1`, in test [2], the activity change, negative = growth inhibition was -23.5% (inactive).
In the case of `COc1ccc(-c2n[nH]c3ccccc23)cc1`, in test [2], the activity change, negative = growth inhibition was -24.1% (inactive).
On the same count and under the same terms, with `O=C(O)Cn1nc(-c2ccccc2)c2ccccc21` the figure was -9.2% (inactive).
On to `COC(=O)Cn1nc(-c2cccc(F)c2)c2ccccc21`, for which the half-maximal activity concentration (AC50) in test [1] was 8.12 µM.
On the same count and under the same terms, the figure for `CCN(CC)C(=O)Cn1c2ccccc2c2nc3n(c(=O)c21)CCS3` is 7.43 µM.
For `O=C(Cn1c2ccccc2c2ccncc21)N1CCCCC1`, the activity change, negative = growth inhibition in test [2] is -31.9% (inactive).
Turning to `O=C(Cn1c2ccc(F)cc2c2nc3n(c(=O)c21)CCS3)N1CCCCC1`, the AC50 in test [1] was 0.413 µM.
Still for that read-out and setting: with `O=C(Cn1c2ccc(F)cc2c2nc3n(c(=O)c21)CCS3)N1CCCCCC1` the figure was 0.629 µM; with `O=C(Cn1c2ccccc2c2nc3n(c(=O)c21)CCS3)N1CCCC1`, 0.835 µM.
Regarding `COC(=O)CCCn1nc(-c2ccccc2)c2ccccc21`, the activity change, negative = growth inhibition in test [2] was -23.8% (inactive).
Consider `COC(=O)Cn1nc(-c2ccccc2C)c2ccccc21`, for which the AC50 in test [1] is 6.14 µM.
Same read-out and setting: the figure for `O=C(Cn1c2ccc(F)cc2c2nc3n(c(=O)c21)CCS3)N1CCCC1` is 0.608 µM.
Turning to `FC(F)(F)c1ccc(-c2n[nH]c3ccccc23)cc1`, in test [2], the activity change, negative = growth inhibition was -27.3% (inactive).
For `CC1CCN(C(=O)Cn2c3ccccc3c3nc4n(c(=O)c32)CCS4)CC1`, the AC50 in test [1] was 1.79 µM.
The same measure, in the same setting: with `O=C(Cn1c2ccccc2c2nc3n(c(=O)c21)CCS3)N1CCCCC1` the figure was 0.606 µM.
For the compound `COC(=O)Cn1nc(-c2ccccc2)c2ccc(C(F)(F)F)cc21`, the activity change, negative = growth inhibition in test [2] is -26.8% (inactive).
